The structures appear in SMILES notation. A value given as a limit tells only on which side of the number the result lay.

In data set [1] the test system is HEK293. As to the kind of experiment: Cytotoxicity against HEK293 cells expressing UGT assessed as LDH leakage at 1 mM after 6 to 24 hrs by spectrophotometric analysis relative to total cell LDH level. The class given is ADME, cell-based. Conditions: human, hek293, 1000 µM; call rule not given here. Put shortly:
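Stable UGT-expressing or mock HEK293 lines in DMEM with 0.5% FBS, 2 x 10^4 cells/well, drug for 6, 12 or 24 h. LDH released into medium read at 490 nm (690 nm reference); percentage calculated against maximum release from control cells lysed with 1% Triton X-100.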

In data set [2] the test system is Hepatocyte. Briefly: Cytotoxicity against human hepatocytes assessed as decrease in cell viability by measuring intracellular ATP content at 1 mM measured at 6 hrs by CellTiter-Glo luminescent assay in presence of acyl glucuronidation inhibitor (-)-borneol. In kind it is cell-based. Conditions: 1000 µM. Put shortly: (§1)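 Human hepatocytes (pooled, cryopreserved), 2 × 10^4 cells/well on collagen in HCM with 0.5% FBS and 10 nM estradiol; 30-min preincubation ± 1 mM (-)-borneol, then drug 6 h. Intracellular ATP measured by CellTiter-Glo luminescence, percent of control cells. Triplicates, mean ± SD.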

For data set [3], the target named is T1, UDP-glucuronosyltransferase 1A4 (Homo sapiens, UniProt P22310).
T1 sequence (P22310 whole entry): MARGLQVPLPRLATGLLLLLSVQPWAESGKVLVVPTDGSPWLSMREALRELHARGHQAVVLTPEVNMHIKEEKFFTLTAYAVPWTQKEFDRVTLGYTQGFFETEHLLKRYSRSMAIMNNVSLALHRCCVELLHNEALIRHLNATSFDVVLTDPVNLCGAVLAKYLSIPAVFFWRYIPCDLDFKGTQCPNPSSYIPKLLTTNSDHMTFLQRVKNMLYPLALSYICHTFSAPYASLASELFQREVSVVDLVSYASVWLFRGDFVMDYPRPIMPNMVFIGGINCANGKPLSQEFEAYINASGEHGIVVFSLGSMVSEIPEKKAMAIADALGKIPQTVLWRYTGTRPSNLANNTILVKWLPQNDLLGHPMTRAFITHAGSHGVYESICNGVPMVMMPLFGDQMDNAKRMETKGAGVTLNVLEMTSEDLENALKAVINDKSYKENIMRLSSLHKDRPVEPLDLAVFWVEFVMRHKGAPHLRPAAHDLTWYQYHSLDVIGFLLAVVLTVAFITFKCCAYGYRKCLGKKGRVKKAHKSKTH
As to the kind of experiment: Activity of human UGT1A4 expressed in HEK293 cells assessed as enzyme-mediated ibuprofen acyl-beta-D-glucuronide formation at 1 mM measured at 24 hrs by LC-MS/MS analysis. In kind it is ADME, cell-based. Conditions: hek293, 24 h, 1000 µM. Put shortly: (§2)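 HEK293 stably expressing human UGT1A4, 2 x 10^5 cells/well in DMEM with 0.5% FBS, drug exposure 6–24 h, DMSO ≤0.1% final. Acyl glucuronide in cell fraction and medium measured by LC-MS/MS after methanol/acetic acid (100:1) precipitation and centrifugation. Triplicate determinations.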

In data set [4] the test system is HEK293. Briefly: Genotoxicity in HEK293 cells expressing UGT1A3 assessed as DNA strand breaks at 1 mM after 24 hrs by comet assay. Conditions: human, hek293, 24 h, 1000 µM. In kind it is toxicity, cell-based. Summed up: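 Alkaline comet assay: HEK/UGT1A3 cells seeded 24 h before, treated 24 h in DMEM with 0.5% FBS (vehicle 0.1% DMSO; MMS 0.1 mM positive control). Cells embedded in LMP agarose, lysed 1 h at 4°C at pH 10, unwound 30 min in NaOH/EDTA, electrophoresed 300 mA 20 min, ethidium-stained; tail moment scored on 150-180 comets over >3 experiments, median (IQR).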

Data set [5] concerns the target T2, UDP-glucuronosyltransferase 1A3 (Homo sapiens, UniProt P35503).
T2 sequence (P35503 whole entry): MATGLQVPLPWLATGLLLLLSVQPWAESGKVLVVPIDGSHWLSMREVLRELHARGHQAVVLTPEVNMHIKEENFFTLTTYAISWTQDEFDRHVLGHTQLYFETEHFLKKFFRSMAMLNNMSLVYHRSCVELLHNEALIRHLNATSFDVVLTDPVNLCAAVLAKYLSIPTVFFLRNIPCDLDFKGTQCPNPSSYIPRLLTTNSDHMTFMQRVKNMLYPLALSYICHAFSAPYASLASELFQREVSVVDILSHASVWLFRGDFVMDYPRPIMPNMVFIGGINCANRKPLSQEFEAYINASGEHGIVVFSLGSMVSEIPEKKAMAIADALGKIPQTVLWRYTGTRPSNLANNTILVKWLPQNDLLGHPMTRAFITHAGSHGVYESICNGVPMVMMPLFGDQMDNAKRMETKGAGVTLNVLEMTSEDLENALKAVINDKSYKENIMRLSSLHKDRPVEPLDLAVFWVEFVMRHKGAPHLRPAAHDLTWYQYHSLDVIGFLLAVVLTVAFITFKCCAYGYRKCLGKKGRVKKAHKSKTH
As to the kind of experiment: Activity of human UGT1A3 expressed in HEK293 cells assessed as enzyme-mediated ibuprofen acyl-beta-D-glucuronide formation at 1 mM measured at 24 hrs by LC-MS/MS analysis. Conditions: hek293, 24 h, 1000 µM. In kind it is ADME, cell-based. Summed up:
(§3)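 HEK293 stably expressing human UGT1A3 (G418-selected), 2 x 10^5 cells/well in 1 mL DMEM with 0.5% FBS, exposed immediately to drug for 6, 12 or 24 h; DMSO ≤0.1% final. Cells and medium separated by centrifugation, cell fraction resuspended in PBS; aliquots mixed 1:1 with methanol/acetic acid (100:1), spun, supernatant analysed by LC-MS/MS. Triplicate determinations, mean ± SD.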

The test system of data set [6] is HEK293. As to the kind of experiment: Cytotoxicity against HEK293 cells expressing UGT1A4 assessed as decrease in cell viability at 1 mM by MTT assay. The class given is ADME, cell-based. Conditions: human, hek293, 1000 µM; TDE = time-dependent effect.
Data set [7] concerns Hepatocyte. Briefly: Cellular uptake in human hepatocytes at 1 mM measured at 6 hrs by LC-MS/MS analysis in presence of acyl glucuronidation inhibitor (-)-borneol. In kind it is ADME, cell-based. Conditions: 1000 µM. Put shortly:
(§4)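 Cryopreserved pooled human hepatocytes on collagen-coated wells, 2 × 10^5 cells/well in HCM medium with 0.5% FBS, preincubated 30 min with or without 1 mM (-)-borneol, then drug for 6 h; DMSO ≤0.2% final. Parent drug in cell fraction measured by LC-MS/MS after methanol/acetic acid extraction. Mean ± SD of triplicates.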

The subject of data set [8] is Hepatocyte. Briefly: Cytotoxicity against human hepatocytes assessed as decrease in cell viability at 1 mM measured at 6 hrs […] in presence of acyl glucuronidation inhibitor (-)-borneol. The class given is cell-based. Conditions: 1000 µM.
Data set [9] relates to HEK293. Briefly: Cytotoxicity against HEK293 cells expressing UGT1A3 assessed as decrease in cell viability at 1 mM by MTT assay. In kind it is ADME, cell-based. Conditions: human, hek293, 1000 µM; TDE = time-dependent effect.
In data set [10] the test system is HEK293. Briefly: Cytotoxicity against HEK293 cells expressing UGT1A4 assessed as decrease in cell viability by measuring intracellular ATP content at 1 mM by CellTiter-Glo luminescent assay. The class given is ADME, cell-based. Conditions: human, hek293, 1000 µM; TDE = time-dependent effect. Summed up:
(§5)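 UGT1A3 or UGT1A4 stable HEK293 cells, 2 x 10^4 cells/well in 0.1 mL DMEM with 0.5% FBS, drug for 6, 12 or 24 h. Viability from intracellular ATP via CellTiter-Glo luminescence, expressed as percent of control cells. Mean ± SD of triplicates.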

The subject of data set [11] is Hepatocyte. Briefly: Cellular uptake in human hepatocytes at 1 mM measured at 6 hrs by LC-MS/MS analysis in absence of acyl glucuronidation inhibitor (-)-borneol. Conditions: 1000 µM. The class given is ADME, cell-based. Put shortly: as §4
The test system of data set [12] is Hepatocyte. Briefly: Cytotoxicity against human hepatocytes assessed as decrease in cell viability by measuring intracellular ATP content at 1 mM measured at 6 hrs by CellTiter-Glo luminescent assay in absence of acyl glucuronidation inhibitor (-)-borneol. In kind it is cell-based. Conditions: 1000 µM. Put shortly: as §1
In data set [13] the test system is HEK293. As to the kind of experiment: Cytotoxicity against mock transfected HEK293 cells assessed as decrease in cell viability at 1 mM by MTT assay. The class given is cell-based. Conditions: human, hek293, 1000 µM; TDE = time-dependent effect.
In data set [14] the test system is HEK293. As to the kind of experiment: Cytotoxicity against HEK293 cells expressing UGT1A3 assessed as decrease in cell viability by measuring intracellular ATP content at 1 mM by CellTiter-Glo luminescent assay. In kind it is ADME, cell-based. Conditions: human, hek293, 1000 µM; TDE = time-dependent effect. Summed up:
as §5

The test system of data set [15] is HEK293. Briefly: Cytotoxicity against mock transfected HEK293 cells assessed as decrease in cell viability by measuring intracellular ATP content at 1 mM by CellTiter-Glo luminescent assay. In kind it is cell-based. Conditions: human, hek293, 1000 µM; TDE = time-dependent effect. Summed up:
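Mock-transfected HEK293 cells seeded at 2 x 10^4 cells/well in DMEM with 0.5% FBS, drug added at once and incubated 6, 12 or 24 h. Viability read either by WST-8 (CCK-8) formazan absorbance at 450 nm or by intracellular ATP luminescence (CellTiter-Glo), as percent of control cells; mean ± SD of triplicates. Final DMSO ≤0.1%.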

Data set [16] concerns HEK293. As to the kind of experiment: Cytotoxicity against HEK293 cells expressing UGT assessed as decrease in cell viability at 1 mM measured up to 72 hrs by MTT assay. Conditions: human, hek293, 72 h, 1000 µM. The class given is ADME, cell-based. Summed up: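 Mock and UGT1A3/UGT1A4 stable HEK293 cells given drug for up to 72 h; viability measured by WST-8-based MTT assay.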

The target in data set [17] is T1, UDP-glucuronosyltransferase 1A4. As to the kind of experiment: Activity of human UGT1A4 expressed in HEK293 cells assessed as enzyme-mediated ketoprofen acyl-beta-D-glucuronide formation at 1 mM measured at 24 hrs by LC-MS/MS analysis. The class given is ADME, cell-based. Conditions: hek293, 24 h, 1000 µM. Summed up:
as §2

For data set [18], the target named is T2, UDP-glucuronosyltransferase 1A3. As to the kind of experiment: Activity of human UGT1A3 expressed in HEK293 cells assessed as enzyme-mediated ketoprofen acyl-beta-D-glucuronide formation at 1 mM measured at 24 hrs by LC-MS/MS analysis. The class given is ADME, cell-based. Conditions: hek293, 24 h, 1000 µM. Summed up:
as §3

For `CC(C)Cc1ccc(C(C)C(=O)O)cc1` (configuration not stated) [IBUPROFEN], the Activity in the data set on HEK293 [1] was under 5.4%; in the data set with Hepatocyte [2], “Toxic”; in the data set with HEK293 [4] it was “Non-toxic”; with HEK293 [6], “tde”; with Hepatocyte [8] it was “Toxic”; in the data set with HEK293 [9] it was “tde”. Also, the Activity entry with HEK293 [10] is listed as “tde”; in the data set on Hepatocyte [12], “Toxic”; with HEK293 [13] it was “tde”; in the data set with HEK293 [14], “tde”; with HEK293 [15] it was “tde”; in the data set with HEK293 [16] it was “Non-toxic”. In addition, the Drug metabolism result is “metabolite_not_detected” in data set [3] and “metabolite_detected” in data set [5]. The Drug uptake result in the data set on Hepatocyte [7] and in the data set on Hepatocyte [11] was “Active” each time.

For `CC(C(=O)O)c1cccc(C(=O)c2ccccc2)c1` (configuration not stated) [KETOPROFEN], the Activity in the data set with HEK293 [1] is under 5.4%; in the data set on HEK293 [4], “Non-toxic”; in the data set on HEK293 [6], “tde”; in the data set on HEK293 [9], “tde”; in the data set with HEK293 [10], “tde”; in the data set on HEK293 [13] it was “tde”. The Activity result is on record as “tde” with HEK293 [14], “tde” in the data set on HEK293 [15] and “Non-toxic” in the data set with HEK293 [16]. The Drug metabolism result in data set [17] is reported as “metabolite_not_detected”; in data set [18], “metabolite_detected”.

Source of the values: ChEMBL document CHEMBL3526116, “Toxicological evaluation of acyl glucuronides of nonsteroidal anti-inflammatory drugs using human embryonic kidney 293 cells stably expressing human UDP-glucuronosyltransferase and human hepatocytes” (Drug Metab Dispos, 2011).
